What was measured:
[1] = system: Rattus norvegicus; test: Increase in cholesterol level in Wistar rat liver at 362 umol/kg/day administered through diet for 4 days; assay type: ADME, organism-based; conditions: in vivo, po, 96 h
[2] = system: Rattus norvegicus; test: Increase in liver weight in Wistar rat at 362 umol/kg/day administered through diet for 4 days; assay type: ADME, organism-based; conditions: in vivo, po, 96 h
[3] = system: Rattus norvegicus; test: Hypolipidemic activity in Wistar rat assessed as reduction in plasma cholesterol level at 441 umol/kg/day administered through diet for 4 days; assay type: functional; conditions: 96 h
Procedure, shortened: (§1)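 Young male Wistar rats, 170-190 g initial weight, groups of six, given compound mixed thoroughly into Purina Lab Chow ad libitum for 4 or 10 days as stated. Daily dose calculated from food consumption and body weight. Bled by cardiac puncture at end of treatment; plasma cholesterol measured by automated procedure. Expressed as percent reduction versus simultaneous untreated control group; Student's t test.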

[4] = system: Rattus norvegicus; test: Hypolipidemic activity in Wistar rat assessed as reduction in plasma triglyceride level at 441 umol/kg/day administered through diet for 4 days; assay type: functional; conditions: 96 h
[5] = system: Rattus norvegicus; test: Increase in cholesterol level in Wistar rat liver at 441 umol/kg/day administered through diet for 4 days; assay type: ADME, organism-based; conditions: in vivo, po, 96 h
[6] = system: Rattus norvegicus; test: Increase in liver weight in Wistar rat at 441 umol/kg/day administered through diet for 4 days; assay type: ADME, organism-based; conditions: in vivo, po, 96 h
[7] = system: Rattus norvegicus; test: Hypolipidemic activity in Wistar rat assessed as reduction in plasma cholesterol level at 540 umol/kg/day administered through diet for 4 days; assay type: functional; conditions: 96 h; procedure, shortened: as §1
[8] = system: Rattus norvegicus; test: Hypolipidemic activity in Wistar rat assessed as reduction in plasma triglyceride level at 540 umol/kg/day administered through diet for 4 days; assay type: functional; conditions: 96 h
[9] = system: Rattus norvegicus; test: Increase in cholesterol level in Wistar rat liver at 540 umol/kg/day administered through diet for 4 days; assay type: ADME, organism-based; conditions: in vivo, po, 96 h
[10] = system: Rattus norvegicus; test: Increase in liver weight in Wistar rat at 540 umol/kg/day administered through diet for 4 days; assay type: ADME, organism-based; conditions: in vivo, po, 96 h
[11] = system: Rattus norvegicus; test: Hypolipidemic activity in Wistar rat assessed as reduction in plasma cholesterol level at 422 umol/kg/day administered through diet for 4 days; assay type: functional; conditions: 96 h; procedure, shortened: as §1
[12] = system: Rattus norvegicus; test: Hypolipidemic activity in Wistar rat assessed as reduction in plasma triglyceride level at 422 umol/kg/day administered through diet for 4 days; assay type: functional; conditions: 96 h
[13] = system: Rattus norvegicus; test: Increase in cholesterol level in Wistar rat liver at 422 umol/kg/day administered through diet for 4 days; assay type: ADME, organism-based; conditions: in vivo, po, 96 h
[14] = system: Rattus norvegicus; test: Increase in liver weight in Wistar rat at 422 umol/kg/day administered through diet for 4 days; assay type: ADME, organism-based; conditions: in vivo, po, 96 h
[15] = system: Rattus norvegicus; test: Hypolipidemic activity in Wistar rat assessed as reduction in plasma cholesterol level at 437 umol/kg/day administered through diet for 4 days; assay type: functional; conditions: 96 h; procedure, shortened: as §1
[16] = system: Rattus norvegicus; test: Hypolipidemic activity in Wistar rat assessed as reduction in plasma triglyceride level at 437 umol/kg/day administered through diet for 4 days; assay type: functional; conditions: 96 h
[17] = system: Rattus norvegicus; test: Increase in cholesterol level in Wistar rat liver at 437 umol/kg/day administered through diet for 4 days; assay type: ADME, organism-based; conditions: in vivo, po, 96 h
[18] = system: Rattus norvegicus; test: Increase in liver weight in Wistar rat at 437 umol/kg/day administered through diet for 4 days; assay type: ADME, organism-based; conditions: in vivo, po, 96 h

Which results are given for `CCCCCCCCCCCCCCCCCCCCOc1ccc(C(=O)OC)cc1`?
Activity [1]: 0%; Activity [2]: 4%

What does the source list for `CCCCCCCCCCCCCCOc1ccc(C(=O)O)s1`?
inhibition in vivo at 441 µmol/kg [3]: 54%; inhibition in vivo at 441 µmol/kg [4]: 83%; Activity [5]: 1%; Activity [6]: 4%

How did the inhibition in vivo at 540 µmol/kg [7] turn out when `CCCCCCCCCCOc1ccc(C(=O)O)o1` was run?
The inhibition in vivo at 540 µmol/kg was 5%.

And the inhibition in vivo at 540 µmol/kg [8]?
Its inhibition in vivo at 540 µmol/kg is 46%.

And the Activity [9]?
The Activity was 17%.

And the Activity [10]?
Its Activity is 1%.

With `CCCCCCCCCCCCCCCCOc1ccc(C(=O)OCC)cc1` as the molecule, how does the inhibition in vivo at 422 µmol/kg [11] read?
Its inhibition in vivo at 422 µmol/kg is 8%.

And the inhibition in vivo at 422 µmol/kg [12]?
The inhibition in vivo at 422 µmol/kg was 29%.

And the Activity [13]?
Its Activity is 9%.

And the Activity [14]?
Its Activity is 11%.

What does the source list for `CCCCCCCCCCCCCCCCOc1ccc(C(=O)O)o1`?
inhibition in vivo at 437 µmol/kg [15]: 24%; inhibition in vivo at 437 µmol/kg [16]: 25%; Activity [17]: 5%; Activity [18]: 4%

From ChEMBL document CHEMBL3272012, “5-(Tetradecyloxy)-2-furancarboxylic acid and related hypolipidemic fatty acid-like alkyloxyarylcarboxylic acids” (J Med Chem, 1977)
